# Assay results taken from ChEMBL document CHEMBL2380254, “Optimization of tocotrienols as antiproliferative and antimigratory leads” (Eur J Med Chem, 2013).
# How the values were obtained:
# Type in all cases: functional
# BT-549 = assay: Growth inhibition of human BT549 cells assessed as cell growth at 10 uM after 48 hrs by sulforhodamine B assay; details: BT-549, 48 h, read-out: Activity
# How it was run: (§1)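 NCI-60 single-dose screen at 10 µM: cells in RPMI 1640 with 5% FBS, preincubated 24 h, then exposed 48 h at 37 °C. TCA fixation (16% final for suspension cells), SRB staining, absorbance 515 nm. Percent growth relative to time-zero and untreated control plates; negative values indicate cell kill.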
# [1] = Growth inhibition of human Hs 578T cells assessed as cell growth at 10 uM after 48 hrs by sulforhodamine B assay; details: read-out: Activity; how it was run: as §1
# UO-31 = assay: Growth inhibition of human UO31 cells assessed as cell growth at 10 uM after 48 hrs by sulforhodamine B assay; details: UO-31, 48 h, read-out: Activity
# How it was run: (§2)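 Single-dose NCI-60 test at 10 µM. Cells were grown in RPMI 1640 with 5% FBS and 2 mM L-glutamine, preincubated 24 h, with T0 plates TCA-fixed. Exposure was 48 h at 37 °C, 5% CO2. Cells were fixed with cold TCA (final 10%, 4 °C, 60 min), stained with SRB and read at 515 nm. Percent growth was taken relative to T0 and untreated control; negative values denote cell kill.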
# TK-10 = assay: Growth inhibition of human TK10 cells assessed as cell growth at 10 uM after 48 hrs by sulforhodamine B assay; details: TK-10, 48 h, read-out: Activity; how it was run: as §2
# ACHN = assay: Growth inhibition of human ACHN cells assessed as cell growth at 10 uM after 48 hrs by sulforhodamine B assay; details: read-out: Activity; how it was run: as §1
# OVCAR-4 = assay: Growth inhibition of human OVCAR4 cells assessed as cell growth at 10 uM after 48 hrs by sulforhodamine B assay; details: OVCAR-4, 48 h, read-out: Activity
# How it was run: (§3)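 Single-dose NCI-60 screen: adherent cells in RPMI 1640 with 5% FBS were exposed to 10 µM for 48 h at 37 °C after a 24 h preincubation. They were fixed in situ with cold TCA (10% final), stained with 0.4% SRB in 1% acetic acid, solubilized in 10 mM Tris base, and read at 515 nm. Percent growth was taken relative to time-zero and control plates.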
# OVCAR-3 = assay: Growth inhibition of human OVCAR3 cells assessed as cell growth at 10 uM after 48 hrs by sulforhodamine B assay; details: OVCAR-3, 48 h, read-out: Activity; how it was run: as §3
# SK-MEL-5 = assay: Growth inhibition of human SK-MEL-5 cells assessed as cell growth at 10 uM after 48 hrs by sulforhodamine B assay; details: SK-MEL-5, 48 h, read-out: Activity; how it was run: as §3
# MDA-MB-435 = assay: Growth inhibition of human MDA-MB-435 cells assessed as cell growth at 10 uM after 48 hrs by sulforhodamine B assay; details: MDA-MB-435, 48 h, read-out: Activity; how it was run: as §3
# U-251 = assay: Growth inhibition of human U251 cells assessed as cell growth at 10 uM after 48 hrs by sulforhodamine B assay; details: U-251, 48 h, read-out: Activity; how it was run: as §2
# K562 = assay: Growth inhibition of human K562 cells assessed as cell growth at 10 uM after 48 hrs by sulforhodamine B assay; details: K562, 48 h, read-out: Activity; how it was run: as §1
# HL-60(TB) = assay: Growth inhibition of human HL-60(TB) cells assessed as cell growth at 10 uM after 48 hrs by sulforhodamine B assay; details: HL-60, 48 h, read-out: Activity
# How it was run: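 NCI-60 single-dose screen run at 10 µM on HL-60(TB) suspension cells in RPMI 1640 with 5% FBS and 2 mM L-glutamine. Cells were preincubated for 24 h, with a time-zero plate fixed then. Exposure lasted 48 h at 37 °C. Settled cells were fixed with TCA (16% final), stained with SRB and read at 515 nm. Percent growth is relative to control and T0.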
# CCRF-CEM = assay: Growth inhibition of human CCRF-CEM cells assessed as cell growth at 10 uM after 48 hrs by sulforhodamine B assay; details: read-out: Activity; how it was run: as §1
# A498 = assay: Growth inhibition of human A498 cells assessed as cell growth at 10 uM after 48 hrs by sulforhodamine B assay; details: A498, 48 h, read-out: Activity; how it was run: as §1
Compound,growth at 10 µM (BT-549),growth at 10 µM [1],growth at 10 µM (UO-31),growth at 10 µM (TK-10),growth at 10 µM (ACHN),growth at 10 µM (OVCAR-4),growth at 10 µM (OVCAR-3),growth at 10 µM (SK-MEL-5),growth at 10 µM (MDA-MB-435),growth at 10 µM (U-251),growth at 10 µM (K562),growth at 10 µM (HL-60(TB)),growth at 10 µM (CCRF-CEM),growth at 10 µM (A498)
CC(C)=CCC/C(C)=C/CC/C(C)=C/CC[C@]1(C)CCc2c3c(cc(C)c2O1)OCN(CCCCCCCCCCCCO)C3,114%,93.2%,51.7%,58.4%,91.3%,77.5%,89.5%,58.1%,71.5%,59.1%,47.4%,27.6%,13.6%,–
CC(C)=CCC/C(C)=C/CC/C(C)=C/CC[C@]1(C)CCc2cc(O)c(C)c(C)c2O1 [GAMMA-TOCOTRIENOL],141%,102%,64.1%,122%,100%,102%,110%,99.1%,102%,102%,85%,86.5%,84%,–
COc1ccc(CCNCc2c(O)c(C)c(C)c3c2CC[C@@](C)(CC/C=C(\C)CC/C=C(\C)CCC=C(C)C)O3)cc1OC,118%,121%,69.5%,106%,97.5%,84%,101%,108%,57.5%,83.7%,42%,77.7%,75.3%,107%
CC(C)=CCC/C(C)=C/CC/C(C)=C/CC[C@]1(C)CCc2c(CNCCc3ccc(O)cc3)c(O)c(C)c(C)c2O1,105%,133%,70.8%,113%,98.7%,91%,97.1%,111%,81.3%,93%,63%,84%,75.2%,104%
CC(C)=CCC/C(C)=C/CC/C(C)=C/CC[C@]1(C)CCc2c3c(c(C)c(C)c2O1)OCN(CCc1ccc(O)cc1)C3,113%,91.8%,71.9%,106%,99.8%,81.4%,98.2%,115%,54.5%,81.8%,54.9%,72.3%,49.6%,90.2%
CC(C)=CCC/C(C)=C/CC/C(C)=C/CC[C@]1(C)CCc2c3c(c(C)c(C)c2O1)OCN(CCCCCCCCCCCCO)C3,127%,103%,77.7%,108%,105%,107%,109%,92.8%,100%,90.3%,80.5%,95%,95.2%,–
CC(C)=CCC/C(C)=C/CC/C(C)=C/CC[C@]1(C)CCc2c3c(cc(C)c2O1)OCN(CCCCCCCCCCO)C3,102%,99%,61.9%,101%,99.1%,92.1%,94.3%,85.2%,101%,74%,45.4%,62.7%,49.5%,–
CC(C)=CCC/C(C)=C/CC/C(C)=C/CC[C@]1(C)CCc2c3c(c(C)c(C)c2O1)OCN(CCCCCCCCCCO)C3,108%,96.5%,71.7%,99.4%,92.6%,105%,94.8%,95.6%,98.3%,78.7%,77.6%,88%,87.7%,–
